Results on two compounds are retold here after ChEMBL document CHEMBL1154352, “Toll-like receptor 7 selective synthetic oligoribonucleotide agonists: synthesis and structure-activity relationship studies” (J Med Chem, 2009).

SMILES strings stand for the structures. Activity calls are given as the source filed them. The rule behind the calls is not given here.

For data set [1], the system named is Splenocyte. The experiment in a line: Immunomodulatory activity in C57BL/6 mouse splenocytes bearing TLR7 receptor assessed as IL6 release at 100 ug/ml after 24 hrs by ELISA. The data set is classed as functional, cell-based. The gist of the method: (§1)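 C57BL/6 splenocytes in RPMI 1640 with 10% FBS, penicillin/streptomycin, 2 mM L-glutamine, plated at 5 × 10^6 cells/mL; compounds in PBS added, 37 °C for 24 h. Supernatant IL-12 and IL-6 by ELISA; representative of three independent experiments.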

The test system of data set [2] is Splenocyte. The experiment in a line: Immunomodulatory activity in C57BL/6 mouse splenocytes bearing TLR7 receptor assessed as IL12 release at 100 ug/ml after 24 hrs by ELISA. The data set is classed as functional, cell-based. In a few lines: as §1
A general note: An ELISA detects its analyte on a solid surface through an enzyme-linked reagent.

Data set [3] has as its target T1, Toll-like receptor 8 (Homo sapiens) (UniProt Q9NR97).
T1 sequence (whole entry): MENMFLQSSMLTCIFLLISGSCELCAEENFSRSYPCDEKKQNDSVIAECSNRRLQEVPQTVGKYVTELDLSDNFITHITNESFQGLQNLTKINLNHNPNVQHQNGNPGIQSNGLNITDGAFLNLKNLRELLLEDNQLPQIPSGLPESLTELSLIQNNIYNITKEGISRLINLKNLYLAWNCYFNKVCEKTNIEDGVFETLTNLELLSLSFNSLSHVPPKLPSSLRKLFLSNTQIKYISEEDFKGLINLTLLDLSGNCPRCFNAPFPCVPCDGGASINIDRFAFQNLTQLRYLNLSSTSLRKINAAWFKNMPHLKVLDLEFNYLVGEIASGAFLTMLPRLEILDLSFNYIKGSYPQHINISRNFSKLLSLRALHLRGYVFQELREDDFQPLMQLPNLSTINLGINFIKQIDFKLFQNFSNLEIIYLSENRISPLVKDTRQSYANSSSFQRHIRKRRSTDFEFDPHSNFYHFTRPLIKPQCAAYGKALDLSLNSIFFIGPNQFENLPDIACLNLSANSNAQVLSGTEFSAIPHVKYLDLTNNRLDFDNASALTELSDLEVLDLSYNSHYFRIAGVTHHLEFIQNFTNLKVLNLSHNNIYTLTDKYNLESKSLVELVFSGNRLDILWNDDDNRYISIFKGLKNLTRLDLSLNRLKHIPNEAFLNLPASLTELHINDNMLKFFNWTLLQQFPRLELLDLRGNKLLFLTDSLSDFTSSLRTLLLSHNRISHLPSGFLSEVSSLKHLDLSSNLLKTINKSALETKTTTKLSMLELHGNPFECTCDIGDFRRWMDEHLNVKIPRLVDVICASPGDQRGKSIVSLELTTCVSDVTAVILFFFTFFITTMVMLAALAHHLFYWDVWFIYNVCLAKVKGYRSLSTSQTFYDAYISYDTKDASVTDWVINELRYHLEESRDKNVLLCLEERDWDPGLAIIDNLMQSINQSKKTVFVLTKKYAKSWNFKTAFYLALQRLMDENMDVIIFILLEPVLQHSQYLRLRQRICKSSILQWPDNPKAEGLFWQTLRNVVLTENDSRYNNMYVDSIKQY
Nature of the data set: Activation of human TLR8 expressed in HEK293XL assessed as fold induction of NF-kappaB activity at 50 ug/ml after 18 hrs by reporter gene assay relative to control. In a few lines:
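HEK293 cells stably expressing human TLR7 or TLR8, transiently transfected with SEAP reporter plasmid; medium replaced, SIMRA compounds added, 18 h incubation. Supernatant SEAP measured by QuantiBlue; expressed as fold increase in NF-κB activity over PBS control. Tabulated data at 50 μg/mL, representative of three independent experiments.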
On the technique in general: In a reporter assay the amount or activity of a reporter protein is the signal.

Data set [4] deals with PBMC. Nature of the data set: Immunomodulatory activity in human PBMC assessed as induction of TNFalpha at 100 ug/ml after 24 hrs. The data set is classed as functional, cell-based. In a few lines: (§2)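 Human PBMCs plated at 5 × 10^6 cells/mL; compounds dissolved in PBS added at various concentrations, 37 °C for 24 h. Supernatant cytokines/chemokines quantified with human Luminex multiplex kit.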

The nature of data set [5]: Metabolic stability in human serum assessed as full length product remaining after 10 mins by HPLC. Type of data set: ADME, cell-free. The conditions noted are these: read-out: Stability. The gist of the method:
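About 0.5 A260 units compound in 1% human serum in PBS, 37 °C; aliquot taken at 10 min, analysed by anion-exchange HPLC for percent intact full-length product.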

Data set [6] deals with PBMC. Nature of the data set: Immunomodulatory activity in human PBMC assessed as induction of IL12 at 100 ug/ml after 24 hrs. Type of data set: functional, cell-based. In a few lines: as §2
Data set [7] relates to PBMC. Nature of the data set: Immunomodulatory activity in human PBMC assessed as induction of IFN-alpha at 100 ug/ml after 24 hrs.
Data set [8] concerns the target Toll-like receptor 3 (Homo sapiens) (UniProt O15455). The experiment in a line: Activation of human TLR3 expressed in HEK293 assessed as induction of NF-kappaB activity reporter gene assay. The data set is classed as cell-based.
Data set [9] deals with T2, Toll-like receptor 9 (Mus musculus) (UniProt Q9EQU3).
T2 sequence (whole entry): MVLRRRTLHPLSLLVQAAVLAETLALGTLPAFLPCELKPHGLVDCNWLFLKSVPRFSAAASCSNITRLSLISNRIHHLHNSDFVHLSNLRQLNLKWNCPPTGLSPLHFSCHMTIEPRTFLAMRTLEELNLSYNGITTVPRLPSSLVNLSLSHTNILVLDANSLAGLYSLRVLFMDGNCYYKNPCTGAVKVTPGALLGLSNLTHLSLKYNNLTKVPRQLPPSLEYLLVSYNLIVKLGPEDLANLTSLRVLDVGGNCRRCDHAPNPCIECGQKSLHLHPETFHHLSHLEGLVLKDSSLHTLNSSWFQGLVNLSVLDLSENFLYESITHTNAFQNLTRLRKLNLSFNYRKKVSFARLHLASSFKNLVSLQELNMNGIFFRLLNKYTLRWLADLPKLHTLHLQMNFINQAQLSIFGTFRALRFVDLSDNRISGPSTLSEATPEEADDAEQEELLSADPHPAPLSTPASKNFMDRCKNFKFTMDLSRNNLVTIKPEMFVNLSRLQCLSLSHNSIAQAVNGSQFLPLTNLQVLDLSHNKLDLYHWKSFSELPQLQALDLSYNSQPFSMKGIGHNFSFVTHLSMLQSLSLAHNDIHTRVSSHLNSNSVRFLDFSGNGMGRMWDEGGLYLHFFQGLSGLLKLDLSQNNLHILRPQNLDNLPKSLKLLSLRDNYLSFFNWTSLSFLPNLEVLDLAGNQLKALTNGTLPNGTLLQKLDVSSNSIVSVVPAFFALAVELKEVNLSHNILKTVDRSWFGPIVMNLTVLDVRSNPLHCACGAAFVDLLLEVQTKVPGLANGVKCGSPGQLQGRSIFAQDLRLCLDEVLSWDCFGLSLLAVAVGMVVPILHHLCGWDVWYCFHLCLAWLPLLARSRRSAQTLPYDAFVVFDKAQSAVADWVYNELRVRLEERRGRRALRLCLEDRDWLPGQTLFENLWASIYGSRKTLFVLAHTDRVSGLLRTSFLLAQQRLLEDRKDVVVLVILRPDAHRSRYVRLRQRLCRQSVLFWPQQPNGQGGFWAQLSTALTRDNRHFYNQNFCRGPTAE
The experiment in a line: Activation of mouse TLR9 expressed in HEK293 assessed as induction of NF-kappaB activity reporter gene assay. Type of data set: cell-based.

Chain of Toll-like receptor 3 (Homo sapiens) (O15455 whole entry): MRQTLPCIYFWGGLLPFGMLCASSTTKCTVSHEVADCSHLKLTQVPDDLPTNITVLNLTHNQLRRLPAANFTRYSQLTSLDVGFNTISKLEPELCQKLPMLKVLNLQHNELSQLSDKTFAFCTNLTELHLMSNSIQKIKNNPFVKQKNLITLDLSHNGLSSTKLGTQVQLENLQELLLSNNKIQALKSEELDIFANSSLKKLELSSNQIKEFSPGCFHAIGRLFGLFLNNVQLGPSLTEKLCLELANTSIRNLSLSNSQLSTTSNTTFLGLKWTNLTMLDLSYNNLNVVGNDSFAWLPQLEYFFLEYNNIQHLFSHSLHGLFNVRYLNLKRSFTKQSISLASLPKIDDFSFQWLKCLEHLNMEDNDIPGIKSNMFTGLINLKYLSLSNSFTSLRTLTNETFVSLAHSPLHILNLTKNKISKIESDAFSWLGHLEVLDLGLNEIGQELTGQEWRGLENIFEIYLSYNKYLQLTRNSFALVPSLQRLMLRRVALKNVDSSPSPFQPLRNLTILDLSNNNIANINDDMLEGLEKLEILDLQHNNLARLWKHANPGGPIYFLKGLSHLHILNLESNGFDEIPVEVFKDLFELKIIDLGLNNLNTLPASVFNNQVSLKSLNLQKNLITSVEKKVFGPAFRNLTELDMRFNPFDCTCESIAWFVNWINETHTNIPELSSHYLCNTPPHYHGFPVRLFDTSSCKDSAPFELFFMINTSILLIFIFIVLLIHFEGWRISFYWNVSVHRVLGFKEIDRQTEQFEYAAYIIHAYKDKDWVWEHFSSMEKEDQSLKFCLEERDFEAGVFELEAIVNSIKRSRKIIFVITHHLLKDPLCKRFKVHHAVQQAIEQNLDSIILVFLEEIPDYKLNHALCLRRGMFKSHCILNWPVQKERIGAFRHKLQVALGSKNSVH

`Nc1ccn([C@@H]2O[C@H](COP(=O)(S)O[C@H]3[C@@H](O)[C@H](n4cnc5c(N)ncnc54)O[C@@H]3COP(=O)(S)O[C@H]3[C@@H](O)[C@H](n4cnc5c(N)ncnc54)O[C@@H]3CO)[C@@H](OP(=O)(S)OC[C@H]3O[C@@H](n4ccc(=O)[nH]c4=O)[C@H](O)[C@@H]3OP(=O)(S)OC[C@H]3O[C@@H](n4ccc5c(=O)[nH]c(N)nc54)[C@H](O)[C@@H]3OP(=O)(S)OC[C@H]3O[C@@H](n4cnc5c(N)ncnc54)[C@H](O)[C@@H]3OP(=O)(S)OC[C@H]3O[C@@H](n4cnc5c(N)ncnc54)[C@H](O)[C@@H]3OP(=O)(S)OC[C@H]3O[C@@H](n4ccc5c(=O)[nH]c(N)nc54)[C@H](O)[C@@H]3OP(=O)(S)OC[C@H]3O[C@@H](n4ccc(N)nc4=O)[C@H](O)[C@@H]3OP(=O)(S)OC[C@H]3O[C@@H](n4ccc(=O)[nH]c4=O)[C@H](O)[C@@H]3OP(=O)(S)OC[C@H]3O[C@@H](n4ccc(=O)[nH]c4=O)[C@H](O)[C@@H]3OP(=O)(S)OCC(O)COP(=O)(S)O[C@H]3[C@@H](O)[C@H](n4ccc(=O)[nH]c4=O)O[C@@H]3COP(=O)(S)O[C@H]3[C@@H](O)[C@H](n4ccc(=O)[nH]c4=O)O[C@@H]3COP(=O)(S)O[C@H]3[C@@H](O)[C@H](n4ccc(N)nc4=O)O[C@@H]3COP(=O)(S)O[C@H]3[C@@H](O)[C@H](n4ccc5c(=O)[nH]c(N)nc54)O[C@@H]3COP(=O)(S)O[C@H]3[C@@H](O)[C@H](n4cnc5c(N)ncnc54)O[C@@H]3COP(=O)(S)O[C@H]3[C@@H](O)[C@H](n4cnc5c(N)ncnc54)O[C@@H]3COP(=O)(S)O[C@H]3[C@@H](O)[C@H](n4ccc5c(=O)[nH]c(N)nc54)O[C@@H]3COP(=O)(S)O[C@H]3[C@@H](O)[C@H](n4ccc(=O)[nH]c4=O)O[C@@H]3COP(=O)(S)O[C@H]3[C@@H](O)[C@H](n4ccc(N)nc4=O)O[C@@H]3COP(=O)(S)O[C@H]3[C@@H](O)[C@H](n4cnc5c(N)ncnc54)O[C@@H]3COP(=O)(S)O[C@H]3[C@@H](O)[C@H](n4cnc5c(N)ncnc54)O[C@@H]3CO)[C@H]2O)c(=O)n1` (stereo partly drawn): the result with Splenocyte [1] and in the data set with Splenocyte [2] was Active. The fold change (FC) in data set [3] stood at 1. For the same compound, the Activity stood at 7.5 pg/mL in the data set on PBMC [4] and 260 pg/mL with PBMC [6]. For the same compound, the remaining at 10 min in data set [5] worked out at 77%. Moreover, in the data set on PBMC [7], the IFN-alpha amounted to 84.5 pg/mL. Besides, the outcome in data set [8] and in [9] was inactive.
Take `Nc1ccn([C@@H]2O[C@H](COP(=O)(S)O[C@H]3[C@@H](O)[C@H](n4cnc5c(N)ncnc54)O[C@@H]3COP(=O)(S)O[C@H]3[C@@H](O)[C@H](n4cnc5c(N)ncnc54)O[C@@H]3CO)[C@@H](OP(=O)(S)OC[C@H]3O[C@@H](n4ccc(=O)[nH]c4=O)[C@H](O)[C@@H]3OP(=O)(S)OC[C@H]3O[C@@H](n4ccc5c(=O)[nH]c(N)nc54)[C@H](O)[C@@H]3OP(=O)(S)OC[C@H]3O[C@@H](n4cnc5c(N)ncnc54)[C@H](O)[C@@H]3OP(=O)(S)OC[C@H]3O[C@@H](n4cnc5c(N)ncnc54)[C@H](O)[C@@H]3OP(=O)(S)OC[C@H]3O[C@@H](n4ccc5c(=O)[nH]c(N)nc54)[C@H](O)[C@@H]3OP(=O)(S)OC[C@H]3O[C@@H](n4ccc(N)nc4=O)[C@H](O)[C@@H]3OP(=O)(S)OC[C@H]3O[C@@H](n4ccc(=O)[nH]c4=O)[C@H](O)[C@@H]3OP(=O)(S)OC[C@H]3O[C@@H](n4ccc5c(=O)[nH]c(N)nc54)[C@H](O)[C@@H]3OP(=O)(S)OCC(O)COP(=O)(S)O[C@H]3[C@@H](O)[C@H](n4ccc5c(=O)[nH]c(N)nc54)O[C@@H]3COP(=O)(S)O[C@H]3[C@@H](O)[C@H](n4ccc(=O)[nH]c4=O)O[C@@H]3COP(=O)(S)O[C@H]3[C@@H](O)[C@H](n4ccc(N)nc4=O)O[C@@H]3COP(=O)(S)O[C@H]3[C@@H](O)[C@H](n4ccc5c(=O)[nH]c(N)nc54)O[C@@H]3COP(=O)(S)O[C@H]3[C@@H](O)[C@H](n4cnc5c(N)ncnc54)O[C@@H]3COP(=O)(S)O[C@H]3[C@@H](O)[C@H](n4cnc5c(N)ncnc54)O[C@@H]3COP(=O)(S)O[C@H]3[C@@H](O)[C@H](n4ccc5c(=O)[nH]c(N)nc54)O[C@@H]3COP(=O)(S)O[C@H]3[C@@H](O)[C@H](n4ccc(=O)[nH]c4=O)O[C@@H]3COP(=O)(S)O[C@H]3[C@@H](O)[C@H](n4ccc(N)nc4=O)O[C@@H]3COP(=O)(S)O[C@H]3[C@@H](O)[C@H](n4cnc5c(N)ncnc54)O[C@@H]3COP(=O)(S)O[C@H]3[C@@H](O)[C@H](n4cnc5c(N)ncnc54)O[C@@H]3CO)[C@H]2O)c(=O)n1` (stereo partly drawn): the result with Splenocyte [1] and with Splenocyte [2] was Active. The fold change (FC) in data set [3] was found to be 0.6. Also, the results for the Activity with PBMC [4] and in the data set on PBMC [6] were 3.5 pg/mL and 240 pg/mL, respectively. The remaining at 10 min in [5] turned out to be 76%. The IFN-alpha in the data set on PBMC [7] was 28.7 pg/mL. Further, the result in data set [8] and in data set [9] was inactive.
